Legend:
[1] = target: Prothrombin (Homo sapiens) (UniProt P00734); assay: Inhibition of thrombin (unknown origin) using Boc-Val-Pro-Arg-AMC as substrate at 25 uM preincubated with protein for 15 mins followed by substrate addition measured for 10 mins by continuous fluorimetric assay relative to control
[2] = Inhibition of Dengue virus serotype-2 NS2B-NS3 protease using 2-Abz-Nle-Lys-Arg-Arg-Ser-(3-NO2)-Tyr-NH2 as substrate preincubated with protein for 15 mins followed by substrate addition measured for 15 mins by FRET assay; set-up: species or system dengue virus type 2
Outline: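 DENV-2 NS2B-NS3 linked construct at 30 nM (15 nM in some cases), same pH 9 Tris buffer, 15 min preincubation and FRET read-out. Eight inhibitor concentrations spanned 0–1, 0–2, 0–6 or 0–50 μM, with substrate at 50 μM. IC50 was fitted from triplicates.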

West Nile virus = assay: Inhibition of West Nile virus NS2B-NS3 protease using 2-Abz-Gly-Leu-Lys-Arg-Gly-Gly-[…]-Tyr-NH2 as substrate at 50 uM preincubated with protein for 15 mins followed by substrate addition measured for 15 mins by FRET assay
Outline: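 Linked WNV NS2B-NS3 protease (150 nM) was preincubated 15 min with inhibitor (50 μM final) in 50 mM Tris-HCl pH 9, 10% ethylene glycol, 0.0016% Brij 58. […] Percent inhibition was taken from the slope relative to the no-inhibitor control, in triplicate.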

[3] = Inhibition of West Nile virus NS2B-NS3 protease using 2-Abz-Gly-Leu-Lys-Arg-Gly-Gly-[…]-Tyr-NH2 as substrate preincubated with protein for 15 mins followed by substrate addition measured for 15 mins by FRET assay
Outline: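 WNV NS2B-NS3 linked construct at 75 nM (40 nM in one case) in pH 9 Tris buffer, preincubated 15 min with eight inhibitor concentrations (ranges 0–1 up to 0–50 μM). Substrate was 50 μM, with FRET readout over 15 min. IC50 was fitted from triplicates.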

| SMILES | inhibition [1] | IC50 [2] | inhibition (West Nile virus) | IC50 [3] |
| --- | --- | --- | --- | --- |
| N=C(N)NCCC[C@H](NC(=O)c1cccc(F)c1)C(=O)N[C@@H](CCCCN)C(=O)N[C@@H](C(N)=O)c1ccc(OCc2ccccc2)cc1 | < 30% | 466 nM | 95.5% | – |
| N=C(N)NCCC[C@H](NC(=O)c1ccc(-c2ccccc2)s1)C(=O)N[C@@H](CCCCN)C(=O)N[C@@H](C(N)=O)c1ccc(OCc2ccccc2)cc1 | < 30% | 347 nM | 100% | 360 nM |
| N=C(N)NCCC[C@H](NC(=O)c1ccccc1)C(=O)N[C@@H](CCCCN)C(=O)N[C@@H](C(N)=O)c1ccc(OCc2ccc(Br)cc2)cc1 | < 30% | 236 nM | 99.2% | 308 nM |
| N=C(N)NCCC[C@H](NC(=O)c1cncs1)C(=O)N[C@@H](CCCCN)C(=O)N[C@@H](C(N)=O)c1ccc(OCc2ccccc2)cc1 | < 30% | 304 nM | 97.4% | – |
| N=C(N)NCCC[C@H](NC(=O)c1cc2ccsc2s1)C(=O)N[C@@H](CCCCN)C(=O)N[C@@H](C(N)=O)c1ccc(OCc2ccccc2)cc1 | < 30% | 505 nM | 96.6% | – |
| N=C(N)NCCC[C@H](NC(=O)c1ccccc1)C(=O)N[C@@H](CCCCN)C(=O)N[C@@H](C(N)=O)c1ccc(OCc2ccc(Cl)cc2)cc1 | < 30% | 143 nM | 102% | 486 nM |
| N=C(N)NCCC[C@H](NC(=O)c1sccc1-n1cccc1)C(=O)N[C@@H](CCCCN)C(=O)N[C@@H](C(N)=O)c1ccc(OCc2ccccc2)cc1 | < 30% | 322 nM | 94.3% | – |
| N=C(N)NCCC[C@H](NC(=O)c1cc(-c2ccccc2)cs1)C(=O)N[C@@H](CCCCN)C(=O)N[C@@H](C(N)=O)c1ccc(OCc2ccccc2)cc1 | < 30% | 304 nM | 98.6% | 398 nM |
| N#Cc1ccc(COc2ccc([C@@H](NC(=O)[C@H](CCCCN)NC(=O)[C@H](CCCNC(=N)N)NC(=O)c3ccccc3)C(N)=O)cc2)cc1 | < 30% | 399 nM | 99.9% | 213 nM |
| N=C(N)NCCC[C@H](NC(=O)c1ccccc1)C(=O)N[C@@H](CCCCN)C(=O)N[C@@H](C(N)=O)c1ccc(OCc2ccc3ccccc3c2)cc1 | < 30% | 192 nM | 92.6% | – |
| N=C(N)NCCC[C@H](NC(=O)c1cscn1)C(=O)N[C@@H](CCCCN)C(=O)N[C@@H](C(N)=O)c1ccc(OCc2ccccc2)cc1 | < 30% | 173 nM | 100% | 348 nM |
| N=C(N)NCCC[C@H](NC(=O)C1CCCC1)C(=O)N[C@@H](CCCCN)C(=O)N[C@@H](C(N)=O)c1ccc(OCc2ccccc2)cc1 | < 30% | 701 nM | 96.3% | – |
| N=C(N)NCCC[C@H](NC(=O)c1ccccc1C(F)(F)F)C(=O)N[C@@H](CCCCN)C(=O)N[C@@H](C(N)=O)c1ccc(OCc2ccccc2)cc1 | < 30% | 301 nM | 98.7% | 434 nM |
| N=C(N)NCCC[C@H](NC(=O)CCc1ccccc1)C(=O)N[C@@H](CCCCN)C(=O)N[C@@H](C(N)=O)c1ccc(OCc2ccccc2)cc1 | < 30% | 906 nM | 87.4% | – |
| N=C(N)NCCC[C@H](NC(=O)C1CCC1)C(=O)N[C@@H](CCCCN)C(=O)N[C@@H](C(N)=O)c1ccc(OCc2ccccc2)cc1 | < 30% | 631 nM | 98% | 434 nM |
| N=C(N)NCCC[C@H](NC(=O)c1ccccc1)C(=O)N[C@@H](CCCCN)C(=O)N[C@@H](C(N)=O)c1ccc(OCc2ccccc2C(F)(F)F)cc1 | < 30% | 181 nM | 97% | – |
